Where two headings read alike, the source gives them in different places.
Columns and labels:
guinea pigs [1] = type: in vivo, guinea pig; conditions: for Click threshold shift, difference as compared to the control group: single shot, vs water for injection ear
guinea pigs [2] = type: in vivo, guinea pig; conditions: for Hearing threshold at 4 kHz / Hearing threshold at 8 kHz / Hearing threshold at 16 kHz / Hearing threshold at 32 kHz / Mean hearing threshold at 1 kHz / Mean hearing threshold at 2 kHz: day 28
outer hair cells = test: Outer hair cell counts in organ of Corti whole-mounts; type: in vivo, guinea pig; conditions: for Outer hair cell counts, 2nd turn / Outer hair cell counts, 3rd turn / Outer hair cell counts, apex / Outer hair cell counts, basal turn: after day 28
How it was run: (§1)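 Guinea pigs were dosed intratympanically (bulla filled; water for injection in the opposite ear) or intraperitoneally daily for 3 days. After the day-28 audiometry they were perfused with 4% buffered PFA. Cochleae were decapsulated and stained 30 min at room temperature with phalloidin-TRITC (0.3 µg/ml) and Hoechst 33342 (0.05 mg/ml), then imaged by confocal microscopy. Hair cells were counted in 3 random 200 μm segments per turn, as viable/(viable+missing) percentage.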

inner hair cells = test: Inner hair cell counts in organ of Corti whole-mounts; type: in vivo, guinea pig; conditions: 1.5 mg/kg systemic; after day 28
How it was run: as §1

[3] = Body weight after systemic application; type: in vivo, guinea pig
peritoneum = test: Histologic analysis of the peritoneum after i.p. application; type: in vivo, guinea pig; conditions: selected animals
[4] = cited from earlier work

Question: What does the source list for `CNCC(Cl)c1ccc(OC(C)=O)cc1.Cl` (centres unmarked) [CpdA, 2-(4-acetoxyphenyl)-2-chloro-N-methyl-ethylammonium chloride]?
Answer: Click threshold shift, difference as compared to the control group (guinea pigs [1]; 1 mM IT): 28 dB; Difference in click threshold shift vs control, day 28 (guinea pigs [1]; 1 mM IT): 19 dB; Change in click hearing thresholds as compared to baseline (guinea pigs [1]; 1.5 mg/kg intraperitoneally on three consecutive days): did not result in clinically relevant or statistically significant changes; Change in click hearing thresholds as compared to baseline (guinea pigs [1]; 4.5 mg/kg intraperitoneally on three consecutive days): did not result in clinically relevant or statistically significant changes; Click threshold shift, difference as compared to the control group (guinea pigs [1]; 10 mM IT): 21 dB; Difference in click threshold shift vs control, day 28 (guinea pigs [1]; 10 mM IT): 12 dB; Hearing threshold at 4 kHz (guinea pigs [2]; 1 mM IT): 57.5 dB SPL; Hearing threshold at 8 kHz (guinea pigs [2]; 1 mM IT): 40.8 dB SPL; Hearing threshold at 16 kHz (guinea pigs [2]; 1 mM IT): 32.5 dB SPL; Hearing threshold at 32 kHz (guinea pigs [2]; 1 mM IT): 50 dB SPL; Mean hearing threshold at 1 kHz (guinea pigs [2]; 1 mM IT): 56.7 dB SPL; Mean hearing threshold at 2 kHz (guinea pigs [2]; 1 mM IT): 55 dB; Frequency-specific ABR threshold shift vs baseline (guinea pigs [2]; 1.5 mg/kg intraperitoneally, day 21, p=0.048): 5 dB; Hearing threshold at 4 kHz (guinea pigs [2]; 10 mM IT): 49.2 dB SPL; Hearing threshold at 8 kHz (guinea pigs [2]; 10 mM IT): 35 dB SPL; Hearing threshold at 16 kHz (guinea pigs [2]; 10 mM IT): 35 dB SPL; Hearing threshold at 32 kHz (guinea pigs [2]; 10 mM IT): 66.7 dB SPL; Mean hearing threshold at 1 kHz (guinea pigs [2]; 10 mM IT): 44.2 dB SPL; Mean hearing threshold at 2 kHz (guinea pigs [2]; 10 mM IT): 40 dB; Outer hair cell counts, 2nd turn (outer hair cells; 1 mM IT): 99.5 ± 1.3%; Outer hair cell counts, 3rd turn (outer hair cells; 1 mM IT): 99.0 ± 3.5%; Outer hair cell counts, apex (outer hair cells; 1 mM IT): 95.2 ± 7.5%; Outer hair cell counts, basal turn (outer hair cells; 1 mM IT): 99.5 ± 1.4%; Outer hair cell counts, 2nd turn (outer hair cells; 1.5 mg/kg systemic): 99.8 ± 1.3%; Outer hair cell counts, 3rd turn (outer hair cells; 1.5 mg/kg systemic): 97.7 ± 6.4%; Outer hair cell counts, apex (outer hair cells; 1.5 mg/kg systemic): 93.8 ± 9.3%; Outer hair cell counts, basal turn (outer hair cells; 1.5 mg/kg systemic): 99.6 ± 1.2%; Outer hair cell counts, 2nd turn (outer hair cells; 4.5 mg/kg systemic): 99.7 ± 1.3%; Outer hair cell counts, 3rd turn (outer hair cells; 4.5 mg/kg systemic): 98.5 ± 3.5%; Outer hair cell counts, apex (outer hair cells; 4.5 mg/kg systemic): 98.5 ± 3.0%; Outer hair cell counts, basal turn (outer hair cells; 4.5 mg/kg systemic): 99.9 ± 0.6%; Outer hair cell counts, 2nd turn (outer hair cells; 10 mM IT): 98.4 ± 2.4%; Outer hair cell counts, 3rd turn (outer hair cells; 10 mM IT): 98.8 ± 3.3%; Outer hair cell counts, apex (outer hair cells; 10 mM IT): 97.7 ± 4.2%; Outer hair cell counts, basal turn (outer hair cells; 10 mM IT): 99.6 ± 1.3%; Loss of outer or inner hair cells (outer hair cells; any of the treatment groups (IT and systemic)): did not result in a statistically significant loss; Inner hair cell counts, 2nd turn (inner hair cells): 99.6 ± 1.3%; Inner hair cell counts, 3rd turn (inner hair cells): 99.7 ± 1.2%; Body weight [3]: weight loss was also observed; Histologic analysis of the peritoneum (peritoneum): did not show any inflammatory or necrotic alterations; Stability in buffered solutions [4]: instability
